Data taken from paper PMC5088049 (Pharmacogenetics and genomics, 2016).
Numbering of substitutions follows the chain as printed.

How the values were obtained:
Assay type in all cases: in vitro ADME
[1] = Kinetics of EXE reduction to 17β-DHE, pooled human liver cytosol
AKR1C1 [2] = target: T1, AKR1C1 (Homo sapiens, UniProt Q04828); assay: Kinetics of EXE reduction to 17β-DHE, recombinant AKR1C1; settings: wildtype AKR1C1
AKR1C2 [3] = target: T2, AKR1C2 (Homo sapiens, UniProt P52895); assay: Kinetics of EXE reduction to 17β-DHE, recombinant AKR1C2; settings: wildtype AKR1C2
T2 sequence (P52895 whole entry): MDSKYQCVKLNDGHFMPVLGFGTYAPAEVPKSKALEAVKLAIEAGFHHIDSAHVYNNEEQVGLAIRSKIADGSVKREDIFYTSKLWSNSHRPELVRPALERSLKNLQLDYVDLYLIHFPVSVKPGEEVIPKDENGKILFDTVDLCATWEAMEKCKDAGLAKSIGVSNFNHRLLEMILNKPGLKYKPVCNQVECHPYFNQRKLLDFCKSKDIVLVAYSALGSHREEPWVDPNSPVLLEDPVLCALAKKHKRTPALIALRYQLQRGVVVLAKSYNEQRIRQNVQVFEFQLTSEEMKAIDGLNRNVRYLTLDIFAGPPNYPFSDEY

AKR1C2 Phe46Tyr = target: T3, AKR1C2 Phe46Tyr (Homo sapiens, UniProt P52895, F46Y); assay: Kinetics of EXE reduction to 17β-DHE, recombinant AKR1C2 Phe46Tyr; settings: VMAX/KM
T3 sequence (P52895 1-323 F46Y): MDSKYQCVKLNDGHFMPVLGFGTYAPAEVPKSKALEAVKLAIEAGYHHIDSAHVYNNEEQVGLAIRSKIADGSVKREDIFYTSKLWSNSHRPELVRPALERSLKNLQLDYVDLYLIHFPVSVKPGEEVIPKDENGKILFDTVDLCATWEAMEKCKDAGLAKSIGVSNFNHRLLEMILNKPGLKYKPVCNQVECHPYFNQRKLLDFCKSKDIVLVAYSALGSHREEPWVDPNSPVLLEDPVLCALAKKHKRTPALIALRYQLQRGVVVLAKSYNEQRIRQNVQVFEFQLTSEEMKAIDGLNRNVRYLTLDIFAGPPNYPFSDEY

AKR1C3 Glu77Gly = AKR1C3 Glu77Gly (Homo sapiens, UniProt P42330, E77G); assay: Kinetics of EXE reduction to 17β-DHE, recombinant AKR1C3 Glu77Gly; settings: for VMAX: normalized to enzyme purity
AKR1C3 Glu77Gly, sequence (P42330 whole entry E77G): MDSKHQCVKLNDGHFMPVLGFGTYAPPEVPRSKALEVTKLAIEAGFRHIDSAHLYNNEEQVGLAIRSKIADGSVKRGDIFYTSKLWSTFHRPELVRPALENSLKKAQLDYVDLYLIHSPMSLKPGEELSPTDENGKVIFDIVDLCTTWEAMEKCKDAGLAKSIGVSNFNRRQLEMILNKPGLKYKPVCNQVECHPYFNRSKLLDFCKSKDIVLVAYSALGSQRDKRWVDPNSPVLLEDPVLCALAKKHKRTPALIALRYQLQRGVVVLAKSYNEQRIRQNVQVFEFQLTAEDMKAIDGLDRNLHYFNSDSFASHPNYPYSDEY

AKR1C3 Lys104Asn = AKR1C3 Lys104Asn (Homo sapiens, UniProt P42330, K104N); assay: Kinetics of EXE reduction to 17β-DHE, recombinant AKR1C3 Lys104Asn
AKR1C3 Lys104Asn, sequence (P42330 whole entry K104N): as the sequence (P42330 whole entry E77G) above, with G77E, K104N counted along it

AKR1C3 Pro180Ser = AKR1C3 Pro180Ser (Homo sapiens, UniProt P42330, P180S); assay: Kinetics of EXE reduction to 17β-DHE, recombinant AKR1C3 Pro180Ser
AKR1C3 Pro180Ser, sequence (P42330 whole entry P180S): as the sequence (P42330 whole entry E77G) above, with G77E, P180S counted along it

AKR1C4 [4] = target: T4, AKR1C4 (Homo sapiens, UniProt P17516); assay: Kinetics of EXE reduction to 17β-DHE, recombinant AKR1C4; settings: wildtype AKR1C4; for VMAX: normalized to enzyme purity
T4 sequence (P17516 1-323): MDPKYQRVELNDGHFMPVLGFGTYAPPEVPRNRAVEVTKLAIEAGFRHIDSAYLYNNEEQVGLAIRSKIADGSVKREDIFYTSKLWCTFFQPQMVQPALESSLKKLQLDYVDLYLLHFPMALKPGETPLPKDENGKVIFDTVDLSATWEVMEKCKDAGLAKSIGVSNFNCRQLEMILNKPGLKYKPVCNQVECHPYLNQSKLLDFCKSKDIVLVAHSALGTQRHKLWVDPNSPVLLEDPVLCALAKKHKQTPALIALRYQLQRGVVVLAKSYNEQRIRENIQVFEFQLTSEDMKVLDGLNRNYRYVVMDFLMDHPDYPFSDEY

AKR1C4 Leu311Val = target: T5, AKR1C4 Leu311Val (Homo sapiens, UniProt P17516, L311V); assay: Kinetics of EXE reduction to 17β-DHE, recombinant AKR1C4 Leu311Val
T5 sequence (P17516 1-323 L311V): T4 sequence (P17516 1-323) with L311V

CBR1 = target: T6, CBR1 (Homo sapiens, UniProt P16152); assay: Kinetics of EXE reduction to 17β-DHE, recombinant CBR1; settings: for CLINT: VMAX/KM
T6 sequence (P16152 1-277): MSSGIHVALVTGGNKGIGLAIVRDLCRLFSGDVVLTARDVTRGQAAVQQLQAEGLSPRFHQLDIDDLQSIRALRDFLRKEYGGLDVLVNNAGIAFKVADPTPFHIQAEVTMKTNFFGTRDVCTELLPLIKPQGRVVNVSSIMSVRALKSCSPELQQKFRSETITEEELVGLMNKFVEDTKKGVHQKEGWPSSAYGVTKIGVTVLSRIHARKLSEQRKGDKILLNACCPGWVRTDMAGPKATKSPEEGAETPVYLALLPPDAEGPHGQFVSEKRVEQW

[5] = Metabolite identification, overnight incubation with pooled human liver cytosol; settings: 200 µM EXE, 18-h incubation, 7.5 µg pooled human liver cytosol, PBS pH 7.4, 37°C, NADPH regeneration system
AKR1C4 [6] = target: T4, AKR1C4; assay: Metabolite identification, overnight incubation with recombinant AKR1C4; settings: 200 µM EXE, 18-h incubation, 1.5 µg recombinant AKR1C4
How it was run: (§1)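 Wildtype enzyme was His-tagged, expressed in E. coli BL21 (IPTG induction), Ni-NTA purified and dialysed against PBS. It was stopped with ice-cold acetonitrile and centrifuged. UPLC/ESI+ full scan (m/z 100–450) was followed by targeted MS/MS transitions. Retention times were matched to synthetic 17α/17β-dihydro standards.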

AKR1C1 [7] = target: T1, AKR1C1; assay: Metabolite identification, overnight incubation with recombinant AKR1C1; settings: 200 µM EXE, 18-h incubation, 1.5 µg recombinant AKR1C1
How it was run: as §1

AKR1C2 [8] = target: T2, AKR1C2; assay: Metabolite identification, overnight incubation with recombinant AKR1C2; settings: 200 µM EXE, 18-h incubation, 1.5 µg recombinant AKR1C2
How it was run: as §1

T1 sequence (Q04828 whole entry): as the sequence (P52895 whole entry) above, with V38T, H47R, V54L, S87C, M151V, H170R, L172Q counted along it

C=C1C[C@@H]2[C@H](CC[C@]3(C)C(=O)CC[C@@H]23)[C@@]2(C)C=CC(=O)C=C12 [exemestane, 6-methylenandrosa-1,4-diene-3-17-dione]
maximum rate of 17β-DHE formation (VMAX) ([1]; 5 µg pooled HLC, 90-min incubation, EXE 0.5–400 µM): 21 ± 4.8 pmol/min/mg | Km at 90 min ([1]; human, pooled human liver cytosol, pH 7.4): 55.7 ± 1.9 µM | CLINT (AKR1C1 [2]; VMAX/KM): 0.002 µL/min/mg | VMAX (AKR1C1 [2]; normalized to enzyme purity): 71.1 ± 1.5 picomoles·min^−1·mg^−1 | CLINT (AKR1C2 [3]; VMAX/KM): 0.0051 µL/min/mg | VMAX (AKR1C2 [3]; normalized to enzyme purity): 84.2 ± 15.6 picomoles·min^−1·mg^−1 | CLINT (AKR1C2 Phe46Tyr): 0.0078 µL/min/mg | Km (AKR1C3 Glu77Gly; AKR1C3 Glu77Gly (rs11551177), 17β-DHE formation): 13.9 ± 2.2 µM | CLINT (AKR1C3 Glu77Gly; AKR1C3 Glu77Gly, VMAX/KM): 0.00014 µL/min/mg | VMAX (AKR1C3 Glu77Gly; AKR1C3 Glu77Gly): 1.9 ± 0.2 picomoles·min^−1·mg^−1 | VMAX (AKR1C3 Glu77Gly; AKR1C3 Glu77Gly, listed as EXE): 1.9 ± 0.2 picomoles·min^−1·mg^−1 | Km (AKR1C3 Lys104Asn; AKR1C3 Lys104Asn (rs12387), 17β-DHE formation): 16.8 ± 1 µM | CLINT (AKR1C3 Lys104Asn; AKR1C3 Lys104Asn, VMAX/KM): 0.00038 µL/min/mg | VMAX (AKR1C3 Lys104Asn; AKR1C3 Lys104Asn, normalized to enzyme purity): 6.4 ± 0.3 picomoles·min^−1·mg^−1 | Km (AKR1C3 Pro180Ser; AKR1C3 Pro180Ser (rs34186955), 17β-DHE formation): 11.2 ± 3.1 µM | CLINT (AKR1C3 Pro180Ser; AKR1C3 Pro180Ser, VMAX/KM): 0.00032 µL/min/mg | VMAX (AKR1C3 Pro180Ser; AKR1C3 Pro180Ser, normalized to enzyme purity): 3.6 ± 0.6 picomoles·min^−1·mg^−1 | Km (AKR1C4 [4]; 17β-DHE formation): 9.7 ± 1.9 µM | CLINT (AKR1C4 [4]; VMAX/KM): 0.00024 µL/min/mg | VMAX (AKR1C4 [4]): 2.3 ± 0.6 picomoles·min^−1·mg^−1 | VMAX (AKR1C4 [4]; listed as EXE): 2.3 ± 0.6 picomoles·min^−1·mg^−1 | Km (AKR1C4 Leu311Val; AKR1C4 Leu311Val (rs17134592), 17β-DHE formation): 11.9 ± 2 µM | CLINT (AKR1C4 Leu311Val; AKR1C4 Leu311Val, VMAX/KM): 0.00053 µL/min/mg | VMAX (AKR1C4 Leu311Val; AKR1C4 Leu311Val, normalized to enzyme purity): 6.3 ± 0.8 picomoles·min^−1·mg^−1 | rate of EXE reduction by CBR1 relative to AKR1C2 (CBR1; VMAX, faster than AKR1C2): about 11 fold | rate of 17β-DHE formation by CBR1 relative to recombinant AKR1C enzymes (CBR1; more rapid than recombinant AKR1C enzymes): 11 to 403 fold | CLINT (CBR1; wildtype CBR1): 0.0035 µL/min/mg | CLINT (CBR1; wildtype CBR1, listed as EXE): 0.0035 µL/min/mg | VMAX (CBR1; wildtype CBR1, normalized to enzyme purity): 928 ± 244 picomoles·min^−1·mg^−1 | metabolite formed [5]: 17β-DHE although a lesser amount of 17α-DHE was detected as well | metabolites formed (AKR1C4 [6]): both stereoisomers of DHE | metabolites formed (AKR1C1 [7]): only 17β-DHE formation | metabolites formed (AKR1C2 [8]): only 17β-DHE formation
